# Data reported in PMC3224553 (Bioorganic & medicinal chemistry letters, 2011).
# Assays:
# [1] = in vitro microsomal stability, human liver microsomes; assay type: in vitro ADME
# [2] = in vitro microsomal stability, mouse liver microsomes; assay type: in vitro ADME
# Caco-2 permeability = assay type: in vitro ADME; conditions: human, Caco-2, Caco-2 Permeability Efflux Ratio
# Caco-2 = Caco-2 permeability; assay type: in vitro ADME
# hPK M2 = hPK M2 (Homo sapiens, UniProt P14618); experiment: luminescent pyruvate kinase-luciferase coupled assay; assay type: biochemical; conditions: for AC50: hPK M2 AC50, average from three separate experiments
# Chain of hPK M2 (P14618 whole entry): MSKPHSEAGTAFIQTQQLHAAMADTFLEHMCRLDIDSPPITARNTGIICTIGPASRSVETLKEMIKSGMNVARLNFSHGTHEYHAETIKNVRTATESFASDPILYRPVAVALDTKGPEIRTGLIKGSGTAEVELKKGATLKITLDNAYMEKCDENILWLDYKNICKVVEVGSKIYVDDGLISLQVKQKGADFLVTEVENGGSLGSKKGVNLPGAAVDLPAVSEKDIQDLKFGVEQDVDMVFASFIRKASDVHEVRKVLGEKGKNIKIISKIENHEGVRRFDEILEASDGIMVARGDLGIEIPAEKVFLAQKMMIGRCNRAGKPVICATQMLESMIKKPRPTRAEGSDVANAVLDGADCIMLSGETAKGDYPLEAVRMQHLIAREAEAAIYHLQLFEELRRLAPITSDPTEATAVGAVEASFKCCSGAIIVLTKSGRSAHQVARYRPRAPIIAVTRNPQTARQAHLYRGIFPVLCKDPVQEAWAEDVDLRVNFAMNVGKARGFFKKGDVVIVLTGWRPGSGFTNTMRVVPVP
# In short: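 Human PKM2 activity is read by luminescence in a pyruvate kinase–luciferase coupled format. AC50 values are the average of three separate experiments. Maximum response is the % activation at 57 μM of test compound, normalized as described in the supporting information.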
compound,measurement,setting,value
Cc1ccc(NS(=O)(=O)c2ccc3c(c2)CCC(=O)N3)cc1C [Compound 3],half-life,[1],< 20 min
same,half-life,[2],< 20 min
same,efflux ratio,Caco-2 permeability,< 1
same,Caco-2 Permeability Papp (A–B),Caco-2,"14.9 10^−6, cm/s"
same,Caco-2 Permeability Papp (B–A),Caco-2,"12.21 10^−6, cm/s"
Cc1ccc(NS(=O)(=O)c2cccc(C(=O)O)c2)cc1C [Compound 5],AC50,hPK M2,> 20 µM
Cc1ccc(NS(=O)(=O)c2ccc(F)cc2)cc1C [Compound 6],AC50,hPK M2,> 20 µM
Cc1ccc(NS(=O)(=O)c2ccc3ccccc3c2)cc1C [Compound 7],AC50,hPK M2,18.4 µM
Cc1ccc(NS(=O)(=O)c2cccc(Cl)c2)cc1C [Compound 8],AC50,hPK M2,18.3 µM
COc1ccc(S(=O)(=O)Nc2ccc(C)c(C)c2)cc1 [Compound 9],AC50,hPK M2,17.3 µM
Cc1ccc(NS(=O)(=O)c2ccc3c(c2)CCC(C)(C)O3)cc1C [Compound 10],AC50,hPK M2,10 µM
Cc1ccc(NS(=O)(=O)c2ccc3c(c2)NC(=O)CO3)cc1C [Compound 11],AC50,hPK M2,13.4 µM
Cc1ccc(NS(=O)(=O)c2ccc3[nH]c(=O)[nH]c3c2)cc1C [Compound 12],AC50,hPK M2,> 20 µM
CC(=O)Nc1cccc(S(=O)(=O)Nc2ccc(C)c(C)c2)c1 [Compound 13],AC50,hPK M2,13.1 µM
CC(=O)N1CCCc2cc(S(=O)(=O)Nc3ccc(C)c(C)c3)ccc21 [Compound 14],AC50,hPK M2,9 µM
Cc1ccc(NS(=O)(=O)c2ccc3c(c2)CC(=O)N3)cc1C [Compound 15],AC50,hPK M2,8.3 µM
Cc1ccc(NS(=O)(=O)c2ccc3c(c2)CCCC(=O)N3)cc1C [Compound 16],AC50,hPK M2,7.1 µM
CC(=O)Nc1ccc(S(=O)(=O)Nc2ccc(C)c(C)c2)cc1 [Compound 17],AC50,hPK M2,6.9 µM
Cc1ccc(NS(=O)(=O)c2ccc3c(c2)oc(=O)n3C)cc1C [Compound 18],AC50,hPK M2,4.3 µM
Cc1ccc(NS(=O)(=O)c2ccc3c(c2)N(C)CCO3)cc1C [Compound 19],AC50,hPK M2,6 µM
Cc1ccc(NS(=O)(=O)c2ccc(N3CCCC3=O)cc2)cc1C [Compound 20],AC50,hPK M2,0.94 µM
Cc1ccc(NS(=O)(=O)c2ccc3c(c2)CC(=O)N3C)cc1C [Compound 21],AC50,hPK M2,2.3 µM
CC(=O)N1CCc2cc(S(=O)(=O)Nc3ccc(C)c(C)c3)ccc21 [Compound 22],AC50,hPK M2,1.5 µM
Cc1ccc(NS(=O)(=O)c2cc3c(cc2N(C)C)NC(=O)CC3)cc1C [Compound 52],"PKM2 activation, result in words",hPK M2,retained activity
same,half-life,[1],< 25 min
same,half-life,[2],< 25 min
CNc1cc2c(cc1S(=O)(=O)Nc1ccc(C)c(C)c1)CCC(=O)N2 [Compound 54],"PKM2 activation, result in words",hPK M2,retained activity
same,half-life,[1],< 25 min
same,half-life,[2],< 25 min
Cc1ccc(NS(=O)(=O)c2cc3c(cc2N2CCC(N(C)C)C2)NC(=O)CC3)cc1C (stereo not shown) [Compound 56],"PKM2 activation, result in words",hPK M2,loss of activity
Cc1ccc(NS(=O)(=O)c2cc3c(cc2N2CCCCC2)NC(=O)CC3)cc1C [Compound 57],"PKM2 activation, result in words",hPK M2,loss of activity
Cc1ccc(NS(=O)(=O)c2cc3c(cc2N[C@@H](C)CO)NC(=O)CC3)cc1C [Compound 63],fold more potent than its enantiomer,hPK M2; (S)- vs (R)-alaninol derivative,4 fold
Cc1ccc(NS(=O)(=O)c2cc3c(cc2F)NC(=O)CC3)cc1Cl [Compound 64],efflux ratio,Caco-2 permeability,≤ 1
same,Caco-2 Permeability Papp (A–B),Caco-2,"6.22 10^−6, cm/s"
same,Caco-2 Permeability Papp (B–A),Caco-2,"6.24 10^−6, cm/s"
O=C1CCc2cc(S(=O)(=O)Nc3ccc(F)c(Cl)c3)c(F)cc2N1 [Compound 66],efflux ratio,Caco-2 permeability,≤ 1
same,Caco-2 Permeability Papp (A–B),Caco-2,"9.38 10^−6, cm/s"
same,Caco-2 Permeability Papp (B–A),Caco-2,"7.91 10^−6, cm/s"
Cc1ccc(NS(=O)(=O)c2cc3c(cc2N[C@@H](C)CO)NC(=O)CC3)cc1Cl [Compound 68],Caco-2 Permeability Papp (A–B),Caco-2,"1.13 10^−6, cm/s"
same,Caco-2 Permeability Papp (B–A),Caco-2,"11.9 10^−6, cm/s"
C[C@@H](CO)Nc1cc2c(cc1S(=O)(=O)Nc1ccc(F)c(Cl)c1)CCC(=O)N2 [Compound 69],Caco-2 Permeability Papp (A–B),Caco-2,"1.61 10^−6, cm/s"
same,Caco-2 Permeability Papp (B–A),Caco-2,"17.52 10^−6, cm/s"
Cc1ccc(NS(=O)(=O)c2cc(Br)cc3c2NC(=O)CC3)cc1C [Compound 74b],"PKM2 activation, result in words",hPK M2,no activity
Cc1ccc(NS(=O)(=O)c2cc(Br)cc3c2NC(=O)CC3)cc1Cl [Compound 75b],"PKM2 activation, result in words",hPK M2,no activity
Cc1ccc(NS(=O)(=O)c2cc(N[C@@H](C)CO)cc3c2NC(=O)CC3)cc1C [Compound 76b],"PKM2 activation, result in words",hPK M2,inactive
Cc1ccc(NS(=O)(=O)c2cc(N[C@@H](C)CO)cc3c2NC(=O)CC3)cc1Cl [Compound 77b],"PKM2 activation, result in words",hPK M2,inactive
